Assay results as given in ChEMBL document CHEMBL4480378, “Amide linked redox-active naphthoquinones for the treatment of mitochondrial dysfunction” (2019).
Calls of active or inactive are those of the source. No cut-off for these calls is given here.

Tests used:
HepG2 [1] = experiment: Cytoprotection against rotenone-induced mitochondrial dysfunction in human HepG2 cells assessed as acute ATP rescue at 10 uM co-treated with rotenone for 1 hr by luciferase-based assay relative to control; type: functional
Method in brief: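 HepG2 cells, 15 000 per well, attached overnight; after 24 h co-incubated with quinone (10 µM) and rotenone (10 µM) for 1 hour in glucose-free growth media. ATP then measured immediately by luciferase reaction, expressed as percentage of untreated (no rotenone) control.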

HepG2 [2] = experiment: Cytoprotection against rotenone-induced mitochondrial dysfunction in human HepG2 cells assessed as increase in cell viability by measuring ATP levels at 10 uM preincubated for 48 hrs followed by rotenone-induction and measured after 24 hrs by luciferase-based assay; type: functional
Method in brief: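 5000 HepG2 cells per well preincubated with quinone (10 µM) for 2 days, then challenged with rotenone (1 µM) for 6 hours in HBSS. Post-incubated with quinone alone in HBSS for a further 24 h. Viability read as ATP content by luciferase reaction, as percentage of untreated (no rotenone) control. 3 independent experiments, n = 6 wells each; error bars SD.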

[3] = Ratio of IC50 for cytotoxicity against rat RGC5 cells to IC50 for cytotoxicity against human HepG2 cells
Rattus norvegicus = species on record: Rattus norvegicus; experiment: Cytoprotection against rotenone-induced mitochondrial dysfunction in rat RGC5 cells assessed as increase in cell viability by measuring ATP levels at 10 uM preincubated for 48 hrs followed by rotenone-induction and measured after 24 hrs by luciferase-based assay; type: functional
[4] = Electrochemical behavior of the compound assessed as redox potential (Eox) corrected toward saturated calomel reference electrode by cyclic voltammetry
[5] = Electrochemical behavior of the compound assessed as redox potential (Ered) corrected toward saturated calomel reference electrode by cyclic voltammetry

SMILES | Activity (HepG2 [1]) | Activity (HepG2 [2]) | Ratio IC50 [3] | also measured
COc1ccc(CCNC(=O)CCCC2=C(C)C(=O)c3ccccc3C2=O)cc1OC | 100% | 100% |  | 
CCCCCCCCC1=C(C)C(=O)c2ccccc2C1=O | 60 - 90% | Active | 2 | Activity (Rattus norvegicus): Active
CC1=C(CCCc2ccccc2)C(=O)c2ccccc2C1=O |  |  | 2 | 
COC1=C(OC)C(=O)C(CCCCCCCCCCO)=C(C)C1=O [IDEBENONE] | 60 - 90% |  |  | Activity [4]: -0.637 V; Activity [5]: -0.714 V
CCCCOC(=O)CCC1=C(C)C(=O)c2ccccc2C1=O | <30% |  | 2 | 
CC1=C(CCCC(=O)N[C@@H](Cc2ccccc2)C(=O)O)C(=O)c2ccccc2C1=O | 5 - 70% | 90 - 100% |  | 
CC1=C(CCCC(=O)N2CCC[C@H]2C(=O)OC(C)(C)C)C(=O)c2ccccc2C1=O |  | 90 - 100% |  | 
CC1=C(CCCC(=O)N[C@H](CO)Cc2ccccc2)C(=O)c2ccccc2C1=O | 100% | 100% |  | 
CC1=C(CC2CCC(=O)O2)C(=O)c2ccccc2C1=O (stereo unspecified) | 60 - 90% |  | 2 | 
CC1=C(CCCC(=O)N2CCC[C@H]2C(=O)O)C(=O)c2ccccc2C1=O | 5 - 70% |  |  | 
COC(=O)[C@@H](NC(=O)CCCC1=C(C)C(=O)c2ccccc2C1=O)c1ccccc1 |  | 90 - 100% |  | 
CCCCCCCC1=C(C)C(=O)c2ccccc2C1=O | 60 - 90% | Active | 2 | Activity (Rattus norvegicus): Active
CCCCCCCCCCC1=C(C)C(=O)c2ccccc2C1=O |  | inactive | 2 | Activity (Rattus norvegicus): inactive
CC1=C(CCCC(=O)N[C@@H](Cc2ccc(OC(=O)CCCC3=C(C)C(=O)c4ccccc4C3=O)cc2)C(=O)OC(C)(C)C)C(=O)c2ccccc2C1=O |  | 90 - 100% |  | 
CC1=C(CCCCCC(=O)O)C(=O)c2ccccc2C1=O | 60 - 90% | Active |  | 
CC(=O)CCC1=C(C)C(=O)c2ccccc2C1=O | 60 - 90% | Active | 2 | Activity (Rattus norvegicus): Active
COC(=O)[C@H](NC(=O)CCCC1=C(C)C(=O)c2ccccc2C1=O)c1ccccc1 |  | 90 - 100% |  | 
CC1=C(CCC(C)C)C(=O)c2ccccc2C1=O |  |  | 2 | 
CCCCCCCC/C=C\CCCCCCCC1=C(C)C(=O)c2ccccc2C1=O |  |  | 2 | 
CCCCOC(=O)CCCC1=C(C)C(=O)c2ccccc2C1=O | <30% |  | 2 | 
CCCCCCC1=C(C)C(=O)c2ccccc2C1=O | 60 - 90% | Active | 2 | Activity (Rattus norvegicus): Active
CCOC(=O)CCCC1=C(C)C(=O)c2ccccc2C1=O | <30% |  | 2 | 
CC1=C(CC(C)(O)C(F)(F)F)C(=O)c2ccccc2C1=O (stereo unspecified) | 60 - 90% |  |  | 
CC1=C(CCCC(=O)NCCc2ccc(O)cc2)C(=O)c2ccccc2C1=O | 100% | 100% |  | 

SMILES | Activity (HepG2 [1]) | Activity (HepG2 [2]) | Ratio IC50 [3] | also measured
CC1=C(CCCCCCCCC2CO2)C(=O)c2ccccc2C1=O (stereo unspecified) | 60 - 90% |  | 2 | 
COc1ccc(CC2=C(C)C(=O)c3ccccc3C2=O)cc1OC | 60 - 90% |  | 2 | 
CC1=C(CCCC(=O)N[C@@H](CC(C)C)C(=O)O)C(=O)c2ccccc2C1=O | 5 - 70% |  |  | 
CC1=C(CCCCC(=O)O)C(=O)c2ccccc2C1=O | 60 - 90% | Active |  | 
CC1=C(CCCCCCCCCCO)C(=O)c2ccccc2C1=O |  | Active | 2 | Activity [4]: -0.768 V; Activity [5]: -0.845 V; Activity (Rattus norvegicus): Active
CC1=C(CCC(=O)O)C(=O)c2ccccc2C1=O | 60 - 90% | Active | 2 | 
CC1=C(CCC(C)O)C(=O)c2ccccc2C1=O (stereo unspecified) | 60 - 90% | Active | 2 | Activity (Rattus norvegicus): Active
CC1=C(CCCC(=O)N[C@@H](CC(C)C)C(=O)OC(C)(C)C)C(=O)c2ccccc2C1=O | 90% | inactive |  | 
CCCCCCOC(=O)CCC1=C(C)C(=O)c2ccccc2C1=O | <30% |  | 2 | 
CC1=C(CCC(F)(F)F)C(=O)c2ccccc2C1=O | 60 - 90% |  |  | 
CC1=C(CCCC(=O)N[C@@H](Cc2ccc(O)cc2)C(=O)OC(C)(C)C)C(=O)c2ccccc2C1=O | 90% | inactive |  | 
CC1=C(CC[C@@H](C)[C@H]2CC[C@H]3[C@@H]4CC[C@@H]5C[C@H](O)CC[C@]5(C)[C@H]4C[C@H](O)[C@]23C)C(=O)c2ccccc2C1=O |  |  | 2 | 
CCCCCCOC(=O)CCCC1=C(C)C(=O)c2ccccc2C1=O | <30% |  | 2 | 
CC1=C(CCC2CCCC2)C(=O)c2ccccc2C1=O | 60 - 90% |  | 2 | 
C=CCCCCCCCCC1=C(C)C(=O)c2ccccc2C1=O | 60 - 90% |  | 2 | 
CCOC(=O)CCC1=C(C)C(=O)c2ccccc2C1=O | <30% | inactive | 2 | Activity (Rattus norvegicus): Active
COC(=O)[C@H](Cc1ccccc1)NC(=O)CCCC1=C(C)C(=O)c2ccccc2C1=O |  | 90 - 100% |  | 
CC1=C(CCCC(=O)N[C@@H](Cc2ccccc2)C(=O)OC(C)(C)C)C(=O)c2ccccc2C1=O |  | 90 - 100% |  | 
CC1=C(CCCC(=O)NCCc2c[nH]c3ccccc23)C(=O)c2ccccc2C1=O | 100% | 100% |  | 
CC1=C(CC(C)CCCC(C)C)C(=O)c2ccccc2C1=O (stereo unspecified) | 60 - 90% |  | 2 | 
C=CCCC1=C(C)C(=O)c2ccccc2C1=O | 60 - 90% |  | 2 | 
CCC[C@H](NC(=O)CCCC1=C(C)C(=O)c2ccccc2C1=O)C(=O)OC(C)(C)C |  | 90 - 100% |  | 
CC1=C(CCCC(=O)NCC(=O)OC(C)(C)C)C(=O)c2ccccc2C1=O |  | 90 - 100% |  | 
